How the values were obtained:
[1] = Toxicity against new Zealand rabbit blood assessed as hemolysis after 60 mins; type: tissue-based, Oryctolagus cuniculus; details: read-out: HD50
Method in brief: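 Erythrocytes washed three times in PBS (pH 7.4) and diluted to a 10% suspension. Compounds were dissolved in DMSO, then diluted with PBS to 2.5–250 µg/mL. Suspension was added, and samples were stirred and incubated 60 min at 37 °C with periodic stirring. After centrifugation at 3000 rpm for 5 min, supernatant A540 was read. Haemolysis % was calculated relative to distilled water (100%).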

[2] = target: T1, Prostaglandin G/H synthase 2 (Homo sapiens) (UniProt P35354); details: Spodoptera frugiperda; Sf9; at 10 µM;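 further: recombinant human COX2 made in Sf9 insect cells, read-out is reactive oxygen species formed on arachidonic acid stimulation, measured after 30 min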
T1 sequence (whole entry): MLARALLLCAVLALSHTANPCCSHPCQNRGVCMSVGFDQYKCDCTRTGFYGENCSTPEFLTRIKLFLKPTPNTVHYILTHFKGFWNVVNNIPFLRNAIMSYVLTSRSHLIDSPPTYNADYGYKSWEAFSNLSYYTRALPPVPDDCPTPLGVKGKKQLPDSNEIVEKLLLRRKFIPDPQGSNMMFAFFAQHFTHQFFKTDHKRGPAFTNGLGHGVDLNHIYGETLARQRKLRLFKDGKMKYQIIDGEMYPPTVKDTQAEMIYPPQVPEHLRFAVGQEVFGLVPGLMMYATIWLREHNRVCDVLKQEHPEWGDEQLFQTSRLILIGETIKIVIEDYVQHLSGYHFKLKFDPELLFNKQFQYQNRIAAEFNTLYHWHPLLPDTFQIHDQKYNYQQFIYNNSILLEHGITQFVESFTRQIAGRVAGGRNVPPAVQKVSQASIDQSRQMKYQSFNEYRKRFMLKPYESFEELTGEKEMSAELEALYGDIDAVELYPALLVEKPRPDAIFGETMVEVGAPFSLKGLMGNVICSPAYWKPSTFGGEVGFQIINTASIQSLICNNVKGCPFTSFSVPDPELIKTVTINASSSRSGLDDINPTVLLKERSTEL

Structure (SMILES)	HC50 at 1 h [1] [µM]	inhibition [2] [%]
COC(=O)[C@@H](C)NC(=O)[C@]12CC[C@](C)(C(=O)OC)C[C@H]1C1=CC[C@@H]3[C@@]4(C)C[C@H](O)[C@H](O[C@@H]5OC[C@@H](O[C@@H]6O[C@H](CO)[C@@H](O)[C@H](O)[C@H]6O)[C@H](O)[C@H]5O)[C@@](C)(CO)[C@@H]4CC[C@@]3(C)[C@]1(C)CC2	> 274	
COC(=O)[C@@]1(C)CC[C@]2(C(=O)NCc3ccc(F)cc3)CC[C@]3(C)C(=CC[C@@H]4[C@@]5(C)C[C@H](O)[C@H](O[C@@H]6OC[C@@H](O[C@@H]7O[C@H](CO)[C@@H](O)[C@H](O)[C@H]7O)[C@H](O)[C@H]6O)[C@@](C)(CO)[C@@H]5CC[C@]43C)[C@@H]2C1	94.5	58.1
COC(=O)[C@@]1(C)CC[C@]2(C(=O)NCc3ccccc3)CC[C@]3(C)C(=CC[C@@H]4[C@@]5(C)C[C@H](O)[C@H](O[C@@H]6OC[C@@H](O[C@@H]7O[C@H](CO)[C@@H](O)[C@H](O)[C@H]7O)[C@H](O)[C@H]6O)[C@@](C)(CO)[C@@H]5CC[C@]43C)[C@@H]2C1	136	26.9
COC(=O)[C@@]1(C)CC[C@]2(C(=O)O)CC[C@]3(C)C(=CC[C@@H]4[C@@]5(C)C[C@H](O)[C@H](O[C@@H]6OC[C@@H](O[C@@H]7O[C@H](CO)[C@@H](O)[C@H](O)[C@H]7O)[C@H](O)[C@H]6O)[C@@](C)(CO)[C@@H]5CC[C@]43C)[C@@H]2C1	186	21.7
COC(=O)[C@@]1(C)CC[C@]2(C(=O)NCc3ccccc3Cl)CC[C@]3(C)C(=CC[C@@H]4[C@@]5(C)C[C@H](O)[C@H](O[C@@H]6OC[C@@H](O[C@@H]7O[C@H](CO)[C@@H](O)[C@H](O)[C@H]7O)[C@H](O)[C@H]6O)[C@@](C)(CO)[C@@H]5CC[C@]43C)[C@@H]2C1	42.8	82.9
CNC(=O)[C@]12CC[C@](C)(C(=O)OC)C[C@H]1C1=CC[C@@H]3[C@@]4(C)C[C@H](O)[C@H](O[C@@H]5OC[C@@H](O[C@@H]6O[C@H](CO)[C@@H](O)[C@H](O)[C@H]6O)[C@H](O)[C@H]5O)[C@@](C)(CO)[C@@H]4CC[C@@]3(C)[C@]1(C)CC2	276	
COC(=O)[C@@]1(C)CC[C@]2(C(=O)NCc3ccc(OC)c(OC)c3)CC[C@]3(C)C(=CC[C@@H]4[C@@]5(C)C[C@H](O)[C@H](O[C@@H]6OC[C@@H](O[C@@H]7O[C@H](CO)[C@@H](O)[C@H](O)[C@H]7O)[C@H](O)[C@H]6O)[C@@](C)(CO)[C@@H]5CC[C@]43C)[C@@H]2C1	215	19.4
COC(=O)[C@@H](CCSC)NC(=O)[C@]12CC[C@](C)(C(=O)OC)C[C@H]1C1=CC[C@@H]3[C@@]4(C)C[C@H](O)[C@H](O[C@@H]5OC[C@@H](O[C@@H]6O[C@H](CO)[C@@H](O)[C@H](O)[C@H]6O)[C@H](O)[C@H]5O)[C@@](C)(CO)[C@@H]4CC[C@@]3(C)[C@]1(C)CC2	203	
COC(=O)[C@@]1(C)CC[C@]2(C(=O)NCCO)CC[C@]3(C)C(=CC[C@@H]4[C@@]5(C)C[C@H](O)[C@H](O[C@@H]6OC[C@@H](O[C@@H]7O[C@H](CO)[C@@H](O)[C@H](O)[C@H]7O)[C@H](O)[C@H]6O)[C@@](C)(CO)[C@@H]5CC[C@]43C)[C@@H]2C1	> 287	
COC(=O)[C@@]1(C)CC[C@]2(C(=O)N(C(=O)NC3CCCCC3)C3CCCCC3)CC[C@]3(C)C(=CC[C@@H]4[C@@]5(C)C[C@H](O)[C@H](O[C@@H]6OC[C@@H](O[C@@H]7O[C@H](CO)[C@@H](O)[C@H](O)[C@H]7O)[C@H](O)[C@H]6O)[C@@](C)(CO)[C@@H]5CC[C@]43C)[C@@H]2C1	< 2.4	75
COC(=O)[C@@]1(C)CC[C@]2(C(=O)N3CCNCC3)CC[C@]3(C)C(=CC[C@@H]4[C@@]5(C)C[C@H](O)[C@H](O[C@@H]6OC[C@@H](O[C@@H]7O[C@H](CO)[C@@H](O)[C@H](O)[C@H]7O)[C@H](O)[C@H]6O)[C@@](C)(CO)[C@@H]5CC[C@]43C)[C@@H]2C1		4.6
COC(=O)[C@@]1(C)CC[C@]2(C(=O)NCCCc3ccccc3)CC[C@]3(C)C(=CC[C@@H]4[C@@]5(C)C[C@H](O)[C@H](O[C@@H]6OC[C@@H](O[C@@H]7O[C@H](CO)[C@@H](O)[C@H](O)[C@H]7O)[C@H](O)[C@H]6O)[C@@](C)(CO)[C@@H]5CC[C@]43C)[C@@H]2C1	< 2.6	
COC(=O)[C@@H](Cc1ccccc1)NC(=O)[C@]12CC[C@](C)(C(=O)OC)C[C@H]1C1=CC[C@@H]3[C@@]4(C)C[C@H](O)[C@H](O[C@@H]5OC[C@@H](O[C@@H]6O[C@H](CO)[C@@H](O)[C@H](O)[C@H]6O)[C@H](O)[C@H]5O)[C@@](C)(CO)[C@@H]4CC[C@@]3(C)[C@]1(C)CC2	204	
COC(=O)[C@H](NC(=O)[C@]12CC[C@](C)(C(=O)OC)C[C@H]1C1=CC[C@@H]3[C@@]4(C)C[C@H](O)[C@H](O[C@@H]5OC[C@@H](O[C@@H]6O[C@H](CO)[C@@H](O)[C@H](O)[C@H]6O)[C@H](O)[C@H]5O)[C@@](C)(CO)[C@@H]4CC[C@@]3(C)[C@]1(C)CC2)C(C)C	> 266	
CCCCNC(=O)[C@]12CC[C@](C)(C(=O)OC)C[C@H]1C1=CC[C@@H]3[C@@]4(C)C[C@H](O)[C@H](O[C@@H]5OC[C@@H](O[C@@H]6O[C@H](CO)[C@@H](O)[C@H](O)[C@H]6O)[C@H](O)[C@H]5O)[C@@](C)(CO)[C@@H]4CC[C@@]3(C)[C@]1(C)CC2	15.8	
CCCNC(=O)[C@]12CC[C@](C)(C(=O)OC)C[C@H]1C1=CC[C@@H]3[C@@]4(C)C[C@H](O)[C@H](O[C@@H]5OC[C@@H](O[C@@H]6O[C@H](CO)[C@@H](O)[C@H](O)[C@H]6O)[C@H](O)[C@H]5O)[C@@](C)(CO)[C@@H]4CC[C@@]3(C)[C@]1(C)CC2	191	
COC(=O)[C@@]1(C)CC[C@]2(C(=O)NCCc3ccccc3)CC[C@]3(C)C(=CC[C@@H]4[C@@]5(C)C[C@H](O)[C@H](O[C@@H]6OC[C@@H](O[C@@H]7O[C@H](CO)[C@@H](O)[C@H](O)[C@H]7O)[C@H](O)[C@H]6O)[C@@](C)(CO)[C@@H]5CC[C@]43C)[C@@H]2C1	21.3	94.7
COC(=O)[C@@]1(C)CC[C@]2(C(=O)On3nnc4ccccc43)CC[C@]3(C)C(=CC[C@@H]4[C@@]5(C)C[C@H](O)[C@H](O[C@@H]6OC[C@@H](O[C@@H]7O[C@H](CO)[C@@H](O)[C@H](O)[C@H]7O)[C@H](O)[C@H]6O)[C@@](C)(CO)[C@@H]5CC[C@]43C)[C@@H]2C1	55.2	
COC(=O)[C@@]1(C)CC[C@]2(C(=O)NCc3ccc(OC)cc3)CC[C@]3(C)C(=CC[C@@H]4[C@@]5(C)C[C@H](O)[C@H](O[C@@H]6OC[C@@H](O[C@@H]7O[C@H](CO)[C@@H](O)[C@H](O)[C@H]7O)[C@H](O)[C@H]6O)[C@@](C)(CO)[C@@H]5CC[C@]43C)[C@@H]2C1	12.7	56.8
COC(=O)[C@@H](Cc1c[nH]c2ccccc12)NC(=O)[C@]12CC[C@](C)(C(=O)OC)C[C@H]1C1=CC[C@@H]3[C@@]4(C)C[C@H](O)[C@H](O[C@@H]5OC[C@@H](O[C@@H]6O[C@H](CO)[C@@H](O)[C@H](O)[C@H]6O)[C@H](O)[C@H]5O)[C@@](C)(CO)[C@@H]4CC[C@@]3(C)[C@]1(C)CC2	> 243	47.7
COC(=O)[C@@]1(C)CC[C@]2(C(=O)NCc3ccc(Cl)cc3)CC[C@]3(C)C(=CC[C@@H]4[C@@]5(C)C[C@H](O)[C@H](O[C@@H]6OC[C@@H](O[C@@H]7O[C@H](CO)[C@@H](O)[C@H](O)[C@H]7O)[C@H](O)[C@H]6O)[C@@](C)(CO)[C@@H]5CC[C@]43C)[C@@H]2C1	< 2.6	126

From ChEMBL document CHEMBL1138252, “Synthesis, in vitro inhibitory activity towards COX-2 and haemolytic activity of derivatives of esculentoside A” (Bioorg Med Chem Lett, 2007)
